Measurements as given in ChEMBL document CHEMBL1649441, “Potency and bactericidal activity of iclaprim against recent clinical gram-positive isolates” (2009).
In brackets after ≈: the same amount, converted by molar mass.

Columns and labels:
[1] = system: Streptococcus sp. 'group A'; assay: Antibacterial activity against Beta-hemolytic Streptococcus group A assessed as inhibition of bacterial growth at 0.015 ug/ml by CLSI broth microdilution method; format: functional
Summary of the method: (§1)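 Clinical isolates from skin/soft tissue, bloodstream and respiratory specimens were tested by broth microdilution per CLSI M7-A7 and M100-S18, with quality controls. Values are the number of isolates inhibited at each concentration, or MIC / percent susceptible. Highest concentration tested was 8 µg/ml for iclaprim and trimethoprim-sulfamethoxazole, and 64 µg/ml for trimethoprim.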

Staphylococcus aureus [2] = assay: Antibacterial activity against Methicillin-resistant Staphylococcus aureus assessed as inhibition of bacterial growth at 4 ug/ml by CLSI broth microdilution method; format: functional
Summary of the method: (§2)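 Recent clinical isolates from skin/soft tissue, bloodstream and respiratory specimens. Tested by broth microdilution per CLSI M7-A7 and M100-S18, with the appropriate quality controls. The thymidine content of the test medium was assessed to rule out artifactual inhibition.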

[3] = system: Streptococcus sp. 'group A'; assay: Antibacterial activity against Beta-hemolytic Streptococcus group A assessed as inhibition of bacterial growth at 8 ug/ml by CLSI broth microdilution method; format: functional; summary of the method: as §1
[4] = system: Streptococcus sp. 'group B'; assay: Antibacterial activity against Beta-hemolytic Streptococcus group B assessed as inhibition of bacterial growth at <= 0.008 ug/ml by CLSI broth microdilution method; format: functional; summary of the method: as §1
[5] = system: Streptococcus sp. 'group A'; assay: Antibacterial activity against Beta-hemolytic Streptococcus group A assessed as inhibition of bacterial growth at […] by CLSI broth microdilution method; format: functional; also: tested at 0.25 µg/mL
[6] = system: Streptococcus sp. 'group A'; assay: Antibacterial activity against Beta-hemolytic Streptococcus group A by CLSI broth microdilution method; format: functional; summary of the method: as §1
Enterococcus faecalis [7] = assay: Antibacterial activity against Enterococcus faecalis assessed as inhibition of bacterial growth at […] by CLSI broth microdilution method; format: functional
Staphylococcus aureus [8] = assay: Antibacterial activity against Methicillin-sensitive Staphylococcus aureus assessed as inhibition of bacterial growth at 0.06 ug/ml by CLSI broth microdilution method; format: functional; parameters: Activity: scale not given: the % may be the effect or the level left
Staphylococcus aureus [9] = assay: Antibacterial activity against Methicillin-sensitive Staphylococcus aureus assessed as inhibition of bacterial growth at 0.5 ug/ml by CLSI broth microdilution method; format: functional
Enterococcus faecalis [10] = assay: Antibacterial activity against Enterococcus faecalis assessed as inhibition of bacterial growth at 0.015 ug/ml by CLSI broth microdilution method; format: functional; summary of the method: as §1
Enterococcus faecalis [11] = assay: Antibacterial activity against Enterococcus faecalis assessed as inhibition of bacterial growth at 8 ug/ml by CLSI broth microdilution method; format: functional; summary of the method: as §1
Staphylococcus aureus [12] = assay: Antibacterial activity against Methicillin-resistant Staphylococcus aureus assessed as inhibition of bacterial growth at 8 ug/ml by CLSI broth microdilution method; format: functional; summary of the method: as §2
[13] = system: Streptococcus sp. 'group A'; assay: Antibacterial activity against Beta-hemolytic Streptococcus group A assessed as inhibition of bacterial growth at 2 ug/ml by CLSI broth microdilution method; format: functional; summary of the method: as §1
Staphylococcus aureus [14] = assay: Antibacterial activity against Methicillin-resistant Staphylococcus aureus assessed as inhibition of bacterial growth at 0.5 ug/ml by CLSI broth microdilution method; format: functional; summary of the method: as §2
Staphylococcus aureus [15] = assay: Antibacterial activity against Methicillin-sensitive Staphylococcus aureus assessed as inhibition of bacterial growth at 0.015 ug/ml by CLSI broth microdilution method; format: functional
Staphylococcus aureus [16] = assay: Antibacterial activity against Methicillin-sensitive Staphylococcus aureus assessed as inhibition of bacterial growth at <= 0.008 ug/ml by CLSI broth microdilution method; format: functional; summary of the method: as §2
[17] = system: Streptococcus sp. 'group A'; assay: Antibacterial activity against Beta-hemolytic Streptococcus group A assessed as inhibition of bacterial growth at <= 0.008 ug/ml by CLSI broth microdilution method; format: functional; summary of the method: as §1
[18] = system: Streptococcus sp. 'group B'; assay: Antibacterial activity against Beta-hemolytic Streptococcus group B by CLSI broth microdilution method; format: functional; summary of the method: as §1
Staphylococcus aureus [19] = assay: Antibacterial activity against Methicillin-resistant Staphylococcus aureus assessed as inhibition of bacterial growth at <= 0.008 ug/ml by CLSI broth microdilution method; format: functional; summary of the method: as §2
Enterococcus faecium [20] = assay: Antibacterial activity against Enterococcus faecium assessed as inhibition of bacterial growth at 2 ug/ml by CLSI broth microdilution method; format: functional
Staphylococcus aureus [21] = assay: Antibacterial activity against Methicillin-resistant Staphylococcus aureus assessed as inhibition of bacterial growth at […] by CLSI broth microdilution method; format: functional; also: tested at 0.25 µg/mL
Enterococcus faecium [22] = assay: Antibacterial activity against Enterococcus faecium assessed as inhibition of bacterial growth at 4 ug/ml by CLSI broth microdilution method; format: functional
Staphylococcus aureus [23] = assay: Antibacterial activity against Methicillin-sensitive Staphylococcus aureus assessed as inhibition of bacterial growth at […] by CLSI broth microdilution method; format: functional; parameters: Activity: scale not given: the % may be the effect or the level left
Enterococcus faecium [24] = assay: Antibacterial activity against Enterococcus faecium assessed as inhibition of bacterial growth at 0.03 ug/ml by CLSI broth microdilution method; format: functional; summary of the method: as §1
Staphylococcus aureus [25] = assay: Antibacterial activity against Methicillin-resistant Staphylococcus aureus assessed as inhibition of bacterial growth at 0.03 ug/ml by CLSI broth microdilution method; format: functional; summary of the method: as §2
Enterococcus faecium [26] = assay: Antibacterial activity against Enterococcus faecium assessed as inhibition of bacterial growth at 1 ug/ml by CLSI broth microdilution method; format: functional
Enterococcus faecium [27] = assay: microbe, parasite or virus in culture; conditions: read-out: INH
Staphylococcus aureus [28] = assay: microbe, parasite or virus in culture; conditions: read-out: INH
Staphylococcus aureus [29] = assay: microbe, parasite or virus in culture; conditions: read-out: INH; remark: listed apart in the source
Staphylococcus aureus [30] = assay: Antibacterial activity against Methicillin-sensitive Staphylococcus aureus assessed as resistant isolates by CLSI broth microdilution method; format: functional
Staphylococcus aureus [31] = assay: microbe, parasite or virus in culture; conditions: read-out: INH; remark: listed apart in the source
[32] = system: Streptococcus sp. 'group B'; assay: microbe, parasite or virus in culture; conditions: read-out: INH
Enterococcus faecalis [33] = assay: microbe, parasite or virus in culture; conditions: read-out: INH
Enterococcus faecium [34] = assay: microbe, parasite or virus in culture; conditions: read-out: INH; remark: listed apart in the source
Staphylococcus aureus [35] = assay: Antibacterial activity against Methicillin-resistant Staphylococcus aureus assessed as resistant isolates by CLSI broth microdilution method; format: functional
Staphylococcus aureus [36] = assay: microbe, parasite or virus in culture; conditions: read-out: INH; remark: listed apart in the source
Staphylococcus aureus [37] = assay: microbe, parasite or virus in culture; conditions: read-out: INH; remark: listed apart in the source
[38] = system: Streptococcus sp. 'group A'; assay: microbe, parasite or virus in culture; conditions: read-out: INH
Enterococcus faecalis [39] = assay: microbe, parasite or virus in culture; conditions: read-out: INH; remark: listed apart in the source
[40] = system: Streptococcus sp. 'group B'; assay: microbe, parasite or virus in culture; conditions: read-out: INH; remark: listed apart in the source
Enterococcus faecalis [41] = assay: microbe, parasite or virus in culture; conditions: read-out: INH; remark: listed apart in the source
[42] = system: Streptococcus sp. 'group A'; assay: microbe, parasite or virus in culture; conditions: read-out: INH; remark: listed apart in the source
Staphylococcus aureus [43] = assay: Antibacterial activity against Methicillin-sensitive Staphylococcus aureus assessed as susceptible isolates by CLSI broth microdilution method; format: functional

| SMILES | inhibition at 4 µg/mL (Staphylococcus aureus [2]) | inhibition at 8 µg/mL [3] | inhibition at […] [5] | MIC50 [6] | MIC90 [6] | inhibition at […] (Enterococcus faecalis [7]) | inhibition at 0.5 µg/mL (Staphylococcus aureus [9]) | inhibition at 8 µg/mL (Enterococcus faecalis [11]) | inhibition at 8 µg/mL (Staphylococcus aureus [12]) | inhibition at 2 µg/mL [13] | inhibition at 0.5 µg/mL (Staphylococcus aureus [14]) | MIC50 [18] | MIC90 [18] | inhibition at 2 µg/mL (Enterococcus faecium [20]) | inhibition at […] (Staphylococcus aureus [21]) | inhibition at 4 µg/mL (Enterococcus faecium [22]) | inhibition at 0.03 µg/mL (Enterococcus faecium [24]) | inhibition at 1 µg/mL (Enterococcus faecium [26]) | also measured |
| --- | --- | --- | --- | --- | --- | --- | --- | --- | --- | --- | --- | --- | --- | --- | --- | --- | --- | --- | --- |
| COc1cc(Cc2cnc(N)nc2N)c2c(c1OC)OC(C1CC1)C=C2 (stereo not given) | 97.9% | 100% | 100% | 0.015 µg/mL (≈ 0.0423 µM) | 0.03 µg/mL (≈ 0.0846 µM) | 69% | 98.6% | 1.9% | 100% | 100% | 92.9% | 0.12 µg/mL (≈ 0.339 µM) | 0.25 µg/mL (≈ 0.705 µM) | 58.1% | 92.3% | 74.9% | 37.6% | 42.2% | inhibition at 0.015 µg/mL [1]: 77.6%; inhibition (INH) [4]: 0%; inhibition at 0.06 µg/mL (Staphylococcus aureus [8]; Staphylococcus aureus): 58.8%; inhibition at 0.015 µg/mL (Enterococcus faecalis [10]): 57.7%; inhibition at 0.015 µg/mL (Staphylococcus aureus [15]): 0.3%; inhibition (INH) (Staphylococcus aureus [16]): 0.1%; inhibition (INH) [17]: 30.5%; inhibition (INH) (Staphylococcus aureus [19]): 0.1%; inhibition at […] (Staphylococcus aureus [23]; Staphylococcus aureus): 95.6%; inhibition at 0.03 µg/mL (Staphylococcus aureus [25]): 12.8% |
| COc1cc(Cc2cnc(N)nc2N)cc(OC)c1OC [TRIMETHOPRIM] | 92.5% | 100% | 84.6% | 0.25 µg/mL (≈ 0.861 µM) | 0.5 µg/mL (≈ 1.72 µM) | 29.7% | 34.3% | 70.6% | 92.9% | 100% | 47.7% | 1 µg/mL (≈ 3.44 µM) | 4 µg/mL (≈ 13.8 µM) | 38.3% | 5.7% | 38.9% | 13.9% | 38% | inhibition at 64 µg/mL (Enterococcus faecium [27]): 60.7%; inhibition at 32 µg/mL (Staphylococcus aureus [28]): 98.7%; inhibition at 64 µg/mL (Staphylococcus aureus [29]): 98.7%; Activity (Staphylococcus aureus [30]): 1.3%; inhibition at 32 µg/mL (Staphylococcus aureus [31]): 94.1%; inhibition at 32 µg/mL [32]: 100%; inhibition at 32 µg/mL (Enterococcus faecalis [33]): 71%; Activity (Staphylococcus aureus [8]): 0.1%; inhibition at 16 µg/mL (Enterococcus faecium [34]): 47.2%; Activity (Staphylococcus aureus [35]): 7.1%; inhibition at 16 µg/mL (Staphylococcus aureus [36]): 93.6%; inhibition at 64 µg/mL (Staphylococcus aureus [37]): 94.6%; inhibition at 64 µg/mL [38]: 100%; inhibition at 64 µg/mL (Enterococcus faecalis [39]): 72.9%; inhibition at 16 µg/mL [40]: 100%; inhibition at 16 µg/mL (Enterococcus faecalis [41]): 70.6%; inhibition at 32 µg/mL [42]: 100%; Activity (Staphylococcus aureus [23]): 0.3%; Activity (Staphylococcus aureus [43]): 98.7% |
